Results as given in article PMC8113979 (Inorganic chemistry, 2017).
Where two headings read alike, the source gives them in different places.

Key:
[1] = system: MRC-5 (human lung fibroblast) cells; assay: MTT cytotoxicity assay in MRC-5 cells; assay type: cell-based; details: read-out: IC50 MRC-5 Normoxia, MRC-5 normal lung fibroblasts
[2] = system: A549 (human lung cancer) cells; assay: MTT cytotoxicity assay in A549 cells; assay type: cell-based
[3] = N-methylimidazole challenge; assay type: physicochemical; details: 1 mM complex, 5 mM N-methylimidazole, pH 7.4 PBS, 37 °C, 24 h
Outline: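 Complex at 1 mM final in pH 7.4 PBS with 5 mM N-methylimidazole as competing ligand. Analysed by RP-HPLC right after mixing, then again after 24 h at 37 °C. C18 column (250 × 4.6 mm, 5 μm), 1 mL/min, UV at 220 and 260 nm. Gradient: 10% MeOH/water with 0.1% TFA for 5 min, then linear to 100% MeOH (0.1% TFA) over 20 min. Starting, mono- and disubstituted species quantified from peak areas.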

[4] = Cyclic voltammetry in anhydrous DMF; assay type: physicochemical; details: vs SCE, glassy carbon, 0.10 M TBAP, 100 mV/s, 25 °C; for Epc, Co(III/II): irreversible peak potential
[5] = system: HeLa (human cervical cancer) cells; assay: MTT cytotoxicity assay in HeLa cells; assay type: cell-based; details: for IC50: Homo sapiens, HeLa
[6] = observed in other studies; cited from earlier work
A549 cells = assay: Cellular uptake of cobalt by GFAAS, normalised to protein; assay type: cell-based, human; details: A549, 100 μM complex, 24 h
HeLa and A549 cell lines = assay type: cell-based, human
[7] = value reported for the hypoxia-imaging agent; cited from earlier work
hypoxic cells = details: uptake, hypoxia vs normoxia; cited from earlier work
[8] = read-out: IC50 Without TM, A549, without tetrathiomolybdate

Structure (SMILES)	IC50 [1] [µM]	% Disubstituted [3] [%]	% Intact [3] [%]	% Monosubstituted [3] [%]	E1/2,Co(II/I) [4]	Epc, Co(III/II) [4]	also measured
NC(=S)N/N=C/C=N/NC(N)=S [GTS, glyoxal bis(thiosemicarbazone)]	> 20						IC50 [2, 8]: 0.02 ± 0.01 µM
CC(=NN=C(N)[S-])C(C)=NN=C(N)[S-].O=[N+]([O-])[O-].[Co+3].c1c[nH]cn1.c1c[nH]cn1 [[Co(ATS)(Im)2]^+]		46	11	43	−1.19 V	−0.86 V	
CC(C=NN=C(N)[S-])=NN=C(N)[S-].O=[N+]([O-])[O-].[Co+3].c1c[nH]cn1.c1c[nH]cn1 [[Co(PTS)(Im)2]^+]		54	7	39	–1.12 V	–0.84 V	
Nc1n[n+]([O-])c2ccccc2[n+]1[O-] [Tirapazamine]							hypoxia selectivity index ([5]; HeLa cells, in our lab): 3.3; IC50 ([5]; read-out: IC50 HeLa Hypoxia): 13 ± 4.2 µM; IC50 ([5]; read-out: IC50 HeLa Normoxia): 44 ± 19 µM; typical hypoxia selectivity index [6]: 10; IC50 ([2]; Homo sapiens, A549, read-out: IC50 A549 Hypoxia): 11 ± 6.5 µM; IC50 ([2]; Homo sapiens, A549, read-out: IC50 A549 Normoxia): 60 ± 5.4 µM
CC(C=NN=C(N)[S-])=NN=C(N)[S-].NCc1ccccc1.NCc1ccccc1.O=[N+]([O-])[O-].[Co+3] [[Co(PTS)(BnA)2]^+]		93	1	6	–1.14 V	–0.84 V	
CC(=NN=C(N)[S-])C(C)=NN=C(N)[S-].N.N.O=[N+]([O-])[O-].[Co+3] [[Co(ATS)(NH3)2]^+]		35	38	27	−1.18 V	−1.10 V	
CC(=NN=C(N)[S-])C(C)=NN=C(N)[S-].NCc1ccccc1.NCc1ccccc1.O=[N+]([O-])[O-].[Co+3] [[Co(ATS)(BnA)2]^+]		93	0	7	−1.18 V	−0.83 V	
CC(C=NN=C(N)[S-])=NN=C(N)[S-].N.N.O=[N+]([O-])[O-].[Co+3] [[Co(PTS)(NH3)2]^+]		22	56	22	–1.11 V	–0.92 V	
NC([S-])=NN=CC=NN=C(N)[S-].O=[N+]([O-])[O-].[Co+3].c1c[nH]cn1.c1c[nH]cn1 [[Co(GTS)(Im)2]^+]	> 250	58	6		–1.00 V	–0.72 V	Hypoxia/Normoxia Ratio of uptake (A549 cells): 1.40 ± 0.09; Co/Protein (Hypoxia) (A549 cells): 20 ± 1 pg/µg; Co/Protein (Normoxia) (A549 cells): 15 ± 1 pg/µg; IC50 [2, 8]: 2.6 ± 0.4 µM
N.N.[Cl][Pt][Cl] [Cisplatin, cisplatin]	3.5 ± 1.2						difference in activity under hypoxic versus normoxic conditions (HeLa and A549 cell lines): no difference
CN=C([S-])N/N=C(C)/C(C)=N/NC([S-])=NC.[Cu+2] [[Cu(ATSM)]]							reduction potential [7]: −0.59 V; hypoxia selectivity (hypoxic cells): 5 ×
[SH-].[SH-].[S]=[Mo]=[S] [TM, tetrathiomolybdate]							effect on cell viability ([2]; A549, 5 μM concentration): a TM does not affect the cell viability at 5 μM concentration.
O=[N+]([O-])[O-].O=[N+]([O-])[O-].[Co+2] [Co(NO3)2, reference compound]	> 500						Hypoxia/Normoxia Ratio of uptake (A549 cells): 0.88 ± 0.09; Co/Protein (Hypoxia) (A549 cells): 33 ± 3 pg/µg; Co/Protein (Normoxia) (A549 cells): 37 ± 2 pg/µg
